Measurements as given in ChEMBL document CHEMBL3627612, “Hirsutinolide Series Inhibit Stat3 Activity, Alter GCN1, MAP1B, Hsp105, G6PD, Vimentin, TrxR1, and Importin α-2 Expression, and Induce Antitumor Effects against Human Glioma” (J Med Chem, 2015).
Activity calls are given as the source filed them. No cut-off for these calls is given here.

What was measured:
[1] = Antiproliferative activity against human Glioma (G22) patient derived xenograft cells at 5 uM after 72 hrs by cyquant assay; format: functional, Glioma cell
U-251 [2] = experiment: Antiproliferative activity against human U251MG cells at 5 uM for 24 hrs by BrdU incorporation assay; format: functional, cell-based
Procedure, shortened: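 U251MG on glass coverslips treated with DMSO or 5 μM compound for 3–24 h; 10 μM BrdU added during the last 2 h. Cells fixed in 4% paraformaldehyde, stained with anti-BrdU antibody, DAPI counterstained, imaged by fluorescence microscopy and counted.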

U-251 [3] = experiment: Cytotoxicity against human U251MG cells at 2.5 to 5 uM after 19 hrs; format: functional, cell-based
U-251 [4] = experiment: Antimitotic activity in human U251MG cells assessed as defect in chromatid structure at 8 uM after 15 hrs confocal microscopic analysis; format: functional, cell-based
Procedure, shortened: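 U251MG on coverslips synchronized by double thymidine block (2 mM), released 9 h, treated 15 h (8 μM; paclitaxel 100 nM). Fixed 4% paraformaldehyde, digitonin-permeabilized, BSA-blocked, stained for β-tubulin and MAP1B with DAPI counterstain; chromatid structure and segregation scored by confocal microscopy.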

[5] = target: Microtubule-associated protein 1B (Homo sapiens) (UniProt P46821); experiment: Decrease in MAP1B expression in human U251MG cells at 5 uM for 1 hr by mass spectrometry relative to control; format: functional, cell-based; details: U-251
Procedure, shortened: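 U251MG cells treated 1 h with 5 μM compound; whole-cell lysates analyzed by global proteomics mass spectrometry; protein levels expressed relative to DMSO-treated cells.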

[6] = target: Stalled ribosome sensor GCN1 (Homo sapiens) (UniProt Q92616); experiment: Decrease in GCN1 expression in human U251MG cells at 5 uM for 2 hrs by immunoblot analysis; format: functional, cell-based; details: U-251
[7] = target: Heat shock protein 105 kDa (Homo sapiens) (UniProt Q92598); experiment: Decrease in Hsp105 expression in human U251MG cells at 5 uM for 2 hrs by immunoblot analysis; format: functional, cell-based; details: U-251
U-251 [8] = experiment: Increase in importin subunit alpha2 expression in human U251MG cells at 5 uM for 2 hrs by immunoblot analysis; format: functional, cell-based
[9] = Decrease in TrxR1 expression in human U251MG cells at 5 uM for 2 hrs by immunoblot analysis; format: functional, cell-based; details: U-251
[10] = target: Microtubule-associated protein 1B (Homo sapiens) (UniProt P46821); experiment: Decrease in MAP1B expression in human U251MG cells at 5 uM for 2 hrs by immunoblot analysis; format: functional, cell-based; details: U-251
[11] = target: Heat shock protein 105 kDa (Homo sapiens) (UniProt Q92598); experiment: Decrease in Hsp105 expression in human U373MG cells at 5 uM for 2 hrs by immunoblot analysis; format: functional, cell-based; details: U-373MG ATCC
U373 MG = experiment: Increase in importin subunit alpha2 expression in human U373MG cells at 5 uM for 2 hrs by immunoblot analysis; format: functional, cell-based; details: U-373MG ATCC
[12] = Decrease in TrxR1 expression in human U373MG cells at 5 uM for 2 hrs by immunoblot analysis; format: functional, cell-based; details: U-373MG ATCC
[13] = Decrease in vimentin expression in human U373MG cells at 5 uM for 2 hrs by immunoblot analysis; format: functional, cell-based; details: U-373MG ATCC
[14] = Decrease in G6PD expression in human U373MG cells at 5 uM for 2 hrs by immunoblot analysis; format: functional, cell-based; details: U-373MG ATCC
[15] = target: Microtubule-associated protein 1B (Homo sapiens) (UniProt P46821); experiment: Decrease in MAP1B expression in human U373MG cells at 5 uM for 2 hrs by immunoblot analysis; format: functional, cell-based; details: U-373MG ATCC
[16] = target: Stalled ribosome sensor GCN1 (Homo sapiens) (UniProt Q92616); experiment: Decrease in GCN1 expression in human Glioma (G22) patient derived xenograft cells at 5 uM for 2 hrs by immunoblot analysis; format: functional; details: Glioma cell
[17] = Decrease in TrxR1 expression in human Glioma (G22) patient derived xenograft cells at 5 uM for 2 hrs by immunoblot analysis; format: functional; details: Glioma cell
[18] = Decrease in vimentin expression in human Glioma (G22) patient derived xenograft cells at 5 uM for 2 hrs by immunoblot analysis; format: functional; details: Glioma cell
[19] = Decrease in G6PD expression in human Glioma (G22) patient derived xenograft cells at 5 uM for 2 hrs by immunoblot analysis; format: functional; details: Glioma cell
[20] = target: Microtubule-associated protein 1B (Homo sapiens) (UniProt P46821); experiment: Decrease in MAP1B expression in human Glioma (G22) patient derived xenograft cells at 5 uM for 2 hrs by immunoblot analysis; format: functional; details: Glioma cell
U-251 [21] = experiment: Antitumor activity against human U251MG cells xenografted in mouse assessed as decrease in Stat3 level in tumor at 2 mg/kg three times a week for 33 days administered via oral gavage by immunoblot analysis; format: functional, organism-based
Procedure, shortened: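 Female athymic nude mice, 4 weeks old, given subcutaneous flank injections of 7.3×10^6 U251MG cells in PBS/matrigel; dosing began at 170–250 mm3 tumors (day 20). Oral gavage 2 mg/kg, vehicle 1% DMSO, for 33 days. Caliper volumes V = 0.52×a²×b, compared with vehicle by paired t test; tumor lysates immunoblotted for pStat3, Stat3, GAPDH.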

Mus musculus [22] = experiment: Toxicity in mouse xenografted with U251MG cells assessed as effect on body weight at 2 mg/kg three times a week for 33 days administered via oral gavage; format: organism-based, U-251; details: in vivo, 792 h
Procedure, shortened: (§1)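 Four-week-old female athymic nude mice, injected subcutaneously in the left flank with 7.3×10^6 U251MG cells in PBS/matrigel (1:1). Tumors of 170–250 mm^3 formed by day 20, and groups were matched for mean size. Dosing was 2 mg/kg by oral gavage, three times weekly for 33 days, with 1% DMSO vehicle. Animals were monitored daily and weighed every 3 days.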

Mus musculus [23] = experiment: Toxicity in mouse xenografted with U251MG cells assessed as activity at 2 mg/kg three times a week for 33 days administered via oral gavage; format: organism-based, U-251; details: in vivo, 792 h; procedure, shortened: as §1
Mus musculus [24] = experiment: Toxicity in mouse xenografted with U251MG cells assessed as lethargy at 2 mg/kg three times a week for 33 days administered via oral gavage; format: organism-based, U-251; details: in vivo, 792 h; procedure, shortened: as §1
[25] = target: T1, Signal transducer and activator of transcription 3 (Homo sapiens, UniProt P40763); experiment: Inhibition of Stat3 activity in human U251MG cells assessed as phosphorylated Stat3 level after 2 hrs by immunoblot analysis; format: cell-based; details: U-251
Procedure, shortened: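 U251MG cells treated with 5 μM compound for 0–24 h, or with 0–5 μM for 2 h. Whole-cell lysates immunoblotted for pStat3, Stat3, GAPDH. Control was 0.025% DMSO-treated cells.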

[26] = target: T1, Signal transducer and activator of transcription 3; experiment: Inhibition of Stat3 activity in human glioma (G22) patient-derived mouse xenograft cells assessed as phosphorylated Stat3 level at 5 uM after 24 hrs by immunoblot analysis
Procedure, shortened: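 Cultured G22 glioma patient-derived mouse xenograft cells (DMEM, 5–10% heat-inactivated FBS) treated with 5 μM compound for 0–24 h. Whole-cell lysates immunoblotted for pStat3, Stat3, GAPDH.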

[27] = target: Mitogen-activated protein kinase; ERK1/ERK2 (Homo sapiens) (UniProt P27361+P28482); experiment: Modulation of Erk1/2 phosphorylation in human U251MG cells at 5 uM after 0.5 to 24 hrs by immunoblot analysis; format: cell-based; details: U-251
Procedure, shortened: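 U251MG glioma cells (RPMI or DMEM, 10% FBS, 1% nonessential amino acids) treated with 5 μM compound for 0–24 h; 0.025% DMSO control. Whole-cell lysates of equal total protein immunoblotted for pErk1/2, Erk1/2, pJAK2 and JAK2 with β-actin or GAPDH loading controls. Representative of 2–4 independent determinations.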

[28] = Antiproliferative activity against human U251MG cells for 72 hrs by cyquant assay; format: functional, cell-based; details: U-251, 72 h
Procedure, shortened: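 CyQuant proliferation assay after 72 h compound exposure of cultured cells; relative viability normalized to DMSO-treated control; IC50 values derived. Glioma lines grown in RPMI or DMEM with 10% FBS and 1% nonessential amino acids.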

T1 sequence (P40763 whole entry): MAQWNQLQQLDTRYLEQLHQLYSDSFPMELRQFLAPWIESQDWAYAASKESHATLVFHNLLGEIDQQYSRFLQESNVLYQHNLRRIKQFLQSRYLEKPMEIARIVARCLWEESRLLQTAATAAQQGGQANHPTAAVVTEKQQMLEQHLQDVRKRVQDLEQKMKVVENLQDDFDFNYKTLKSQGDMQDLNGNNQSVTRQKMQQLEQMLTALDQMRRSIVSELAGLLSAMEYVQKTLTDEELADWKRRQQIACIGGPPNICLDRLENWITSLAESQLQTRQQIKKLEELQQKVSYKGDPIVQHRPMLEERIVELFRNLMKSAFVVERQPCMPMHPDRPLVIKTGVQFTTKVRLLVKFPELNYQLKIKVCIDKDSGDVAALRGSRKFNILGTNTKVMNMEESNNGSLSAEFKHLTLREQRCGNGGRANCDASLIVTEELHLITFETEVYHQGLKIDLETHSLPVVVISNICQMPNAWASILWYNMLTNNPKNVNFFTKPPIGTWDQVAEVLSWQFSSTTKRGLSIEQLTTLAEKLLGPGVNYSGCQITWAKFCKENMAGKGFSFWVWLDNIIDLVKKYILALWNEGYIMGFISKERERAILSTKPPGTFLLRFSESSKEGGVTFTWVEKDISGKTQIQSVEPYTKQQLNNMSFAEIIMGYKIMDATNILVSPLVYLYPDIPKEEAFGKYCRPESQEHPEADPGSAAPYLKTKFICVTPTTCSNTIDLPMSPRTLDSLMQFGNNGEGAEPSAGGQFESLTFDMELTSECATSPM
Stalled ribosome sensor GCN1 (Homo sapiens), sequence (Q92616 whole entry): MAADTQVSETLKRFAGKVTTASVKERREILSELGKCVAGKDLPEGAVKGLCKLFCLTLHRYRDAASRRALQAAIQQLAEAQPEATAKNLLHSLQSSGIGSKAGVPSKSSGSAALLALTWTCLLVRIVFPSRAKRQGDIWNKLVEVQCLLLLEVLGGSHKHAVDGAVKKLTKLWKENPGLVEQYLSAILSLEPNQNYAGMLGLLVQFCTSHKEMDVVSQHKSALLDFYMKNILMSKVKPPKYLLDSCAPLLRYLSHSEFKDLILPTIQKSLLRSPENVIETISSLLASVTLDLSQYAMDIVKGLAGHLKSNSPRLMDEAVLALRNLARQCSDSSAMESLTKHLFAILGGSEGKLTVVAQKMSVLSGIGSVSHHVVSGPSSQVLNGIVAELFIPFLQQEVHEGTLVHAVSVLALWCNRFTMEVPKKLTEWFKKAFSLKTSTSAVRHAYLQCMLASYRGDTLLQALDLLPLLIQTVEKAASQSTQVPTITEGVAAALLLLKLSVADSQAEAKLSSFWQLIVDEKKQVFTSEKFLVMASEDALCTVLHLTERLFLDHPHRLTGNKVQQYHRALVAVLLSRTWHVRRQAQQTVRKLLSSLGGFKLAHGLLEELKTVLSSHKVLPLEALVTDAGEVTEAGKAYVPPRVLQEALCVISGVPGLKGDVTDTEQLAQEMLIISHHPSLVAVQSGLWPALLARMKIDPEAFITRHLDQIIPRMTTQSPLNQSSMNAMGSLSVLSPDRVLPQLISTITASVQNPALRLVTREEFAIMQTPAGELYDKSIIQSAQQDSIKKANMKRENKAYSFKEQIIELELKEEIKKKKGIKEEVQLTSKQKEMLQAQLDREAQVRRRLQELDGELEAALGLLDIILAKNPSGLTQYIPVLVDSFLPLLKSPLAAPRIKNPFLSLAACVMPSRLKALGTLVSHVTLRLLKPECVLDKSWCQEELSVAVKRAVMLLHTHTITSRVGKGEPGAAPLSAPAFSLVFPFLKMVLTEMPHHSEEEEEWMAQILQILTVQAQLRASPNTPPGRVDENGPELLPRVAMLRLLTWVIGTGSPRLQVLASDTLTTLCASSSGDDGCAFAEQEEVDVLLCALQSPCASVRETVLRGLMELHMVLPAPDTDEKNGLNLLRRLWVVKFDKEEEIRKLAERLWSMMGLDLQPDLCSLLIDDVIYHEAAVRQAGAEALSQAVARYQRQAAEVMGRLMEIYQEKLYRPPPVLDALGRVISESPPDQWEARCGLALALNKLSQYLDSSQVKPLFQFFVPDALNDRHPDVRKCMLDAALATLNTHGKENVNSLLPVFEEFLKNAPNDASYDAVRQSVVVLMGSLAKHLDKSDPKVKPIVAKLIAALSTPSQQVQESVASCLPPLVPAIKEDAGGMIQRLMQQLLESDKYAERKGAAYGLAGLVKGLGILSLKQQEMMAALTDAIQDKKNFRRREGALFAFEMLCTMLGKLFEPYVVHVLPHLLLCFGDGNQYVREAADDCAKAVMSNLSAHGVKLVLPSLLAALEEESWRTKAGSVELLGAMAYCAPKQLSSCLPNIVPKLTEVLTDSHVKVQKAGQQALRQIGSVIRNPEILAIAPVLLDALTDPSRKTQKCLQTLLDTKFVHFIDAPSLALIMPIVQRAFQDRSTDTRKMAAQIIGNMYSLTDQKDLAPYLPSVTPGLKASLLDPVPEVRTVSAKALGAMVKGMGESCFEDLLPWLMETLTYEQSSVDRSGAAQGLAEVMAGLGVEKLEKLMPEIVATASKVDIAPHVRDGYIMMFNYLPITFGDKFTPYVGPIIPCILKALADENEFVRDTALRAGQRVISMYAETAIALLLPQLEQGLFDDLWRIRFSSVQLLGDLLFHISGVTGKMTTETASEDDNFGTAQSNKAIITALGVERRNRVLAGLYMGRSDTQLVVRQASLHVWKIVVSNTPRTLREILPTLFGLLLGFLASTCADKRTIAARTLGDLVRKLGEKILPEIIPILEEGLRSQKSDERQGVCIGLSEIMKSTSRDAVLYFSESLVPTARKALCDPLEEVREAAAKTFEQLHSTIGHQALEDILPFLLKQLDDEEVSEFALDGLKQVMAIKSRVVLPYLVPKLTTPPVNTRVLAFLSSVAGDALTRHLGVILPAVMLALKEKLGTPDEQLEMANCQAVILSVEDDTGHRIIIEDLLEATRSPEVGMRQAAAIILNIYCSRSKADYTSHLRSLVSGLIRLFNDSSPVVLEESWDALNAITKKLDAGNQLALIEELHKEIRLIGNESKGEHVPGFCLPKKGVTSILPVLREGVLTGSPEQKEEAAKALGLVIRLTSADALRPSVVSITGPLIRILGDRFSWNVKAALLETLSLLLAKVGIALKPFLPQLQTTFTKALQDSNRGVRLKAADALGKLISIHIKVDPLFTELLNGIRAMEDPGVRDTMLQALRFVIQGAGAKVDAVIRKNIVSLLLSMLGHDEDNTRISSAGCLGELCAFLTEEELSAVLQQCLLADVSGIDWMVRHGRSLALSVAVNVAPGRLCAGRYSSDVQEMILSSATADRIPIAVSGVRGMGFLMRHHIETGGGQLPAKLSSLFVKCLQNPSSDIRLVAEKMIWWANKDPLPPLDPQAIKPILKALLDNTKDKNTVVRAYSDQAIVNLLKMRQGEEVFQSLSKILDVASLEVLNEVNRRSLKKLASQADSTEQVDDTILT
Mitogen-activated protein kinase; ERK1/ERK2 (Homo sapiens), sequence (P27361 whole entry, looked up): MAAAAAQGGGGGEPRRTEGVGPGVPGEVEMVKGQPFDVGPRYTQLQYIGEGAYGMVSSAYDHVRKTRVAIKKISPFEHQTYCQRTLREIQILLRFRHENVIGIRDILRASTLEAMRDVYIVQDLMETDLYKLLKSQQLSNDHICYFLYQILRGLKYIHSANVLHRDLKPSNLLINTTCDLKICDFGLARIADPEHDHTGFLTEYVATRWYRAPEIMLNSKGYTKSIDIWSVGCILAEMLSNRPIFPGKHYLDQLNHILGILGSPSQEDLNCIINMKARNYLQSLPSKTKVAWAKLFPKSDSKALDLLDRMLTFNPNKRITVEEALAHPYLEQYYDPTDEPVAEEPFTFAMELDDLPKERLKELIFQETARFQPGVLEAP
Mitogen-activated protein kinase; ERK1/ERK2 (Homo sapiens), sequence (P28482 whole entry, looked up): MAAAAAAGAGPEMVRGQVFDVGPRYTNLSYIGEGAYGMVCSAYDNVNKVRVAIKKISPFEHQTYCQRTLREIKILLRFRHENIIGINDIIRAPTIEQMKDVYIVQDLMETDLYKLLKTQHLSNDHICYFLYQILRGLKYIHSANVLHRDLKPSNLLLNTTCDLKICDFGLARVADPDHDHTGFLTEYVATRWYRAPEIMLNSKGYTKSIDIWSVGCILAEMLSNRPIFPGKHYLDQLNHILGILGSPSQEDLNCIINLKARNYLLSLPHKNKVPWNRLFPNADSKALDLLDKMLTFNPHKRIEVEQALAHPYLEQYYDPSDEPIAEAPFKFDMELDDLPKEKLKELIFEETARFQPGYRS
Heat shock protein 105 kDa (Homo sapiens), sequence (Q92598 whole entry): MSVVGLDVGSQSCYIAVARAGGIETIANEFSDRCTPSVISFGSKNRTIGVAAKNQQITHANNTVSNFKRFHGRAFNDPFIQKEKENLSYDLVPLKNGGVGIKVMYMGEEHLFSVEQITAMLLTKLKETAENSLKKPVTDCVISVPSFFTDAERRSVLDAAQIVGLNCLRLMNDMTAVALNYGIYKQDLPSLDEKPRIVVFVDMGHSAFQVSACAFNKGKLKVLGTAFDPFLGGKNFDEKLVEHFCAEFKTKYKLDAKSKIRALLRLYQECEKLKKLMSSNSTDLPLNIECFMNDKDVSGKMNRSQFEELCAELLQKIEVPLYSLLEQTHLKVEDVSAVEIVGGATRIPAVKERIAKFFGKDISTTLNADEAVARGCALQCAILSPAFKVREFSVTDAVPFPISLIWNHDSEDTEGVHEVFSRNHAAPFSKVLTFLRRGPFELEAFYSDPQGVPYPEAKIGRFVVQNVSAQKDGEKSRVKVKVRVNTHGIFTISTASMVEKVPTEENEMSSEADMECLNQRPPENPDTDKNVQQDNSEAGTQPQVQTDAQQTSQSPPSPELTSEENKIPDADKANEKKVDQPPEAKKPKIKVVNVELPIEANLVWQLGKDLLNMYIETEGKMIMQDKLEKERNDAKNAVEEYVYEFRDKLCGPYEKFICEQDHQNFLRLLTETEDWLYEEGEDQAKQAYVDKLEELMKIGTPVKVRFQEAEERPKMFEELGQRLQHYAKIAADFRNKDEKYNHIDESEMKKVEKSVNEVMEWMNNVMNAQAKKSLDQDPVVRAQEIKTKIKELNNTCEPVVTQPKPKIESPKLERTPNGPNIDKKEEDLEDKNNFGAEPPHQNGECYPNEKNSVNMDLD

| fold change (FC) [5] | inhibition [6] | inhibition [7] | inhibition [10] | inhibition [11] | inhibition [15] | inhibition [16] | inhibition [25] | inhibition [26] | Activity [27] | Structure (SMILES) | inhibition (INH) [1] [%] | Activity (U-251 [2]) | Activity (U-251 [3]) | Activity (U-251 [4]) | Activity (U-251 [8]) | inhibition [9] | Activity (U373 MG) | inhibition [12] | inhibition [13] | inhibition [14] | other results |
| --- | --- | --- | --- | --- | --- | --- | --- | --- | --- | --- | --- | --- | --- | --- | --- | --- | --- | --- | --- | --- | --- |
| 0.413 | Active | Active | Active | Active | Active | Active | Dose-dependent effect | inactive | inactive | C/C=C(\C)C(=O)OCC1=C2/C(=C\[C@@]3(C)CC[C@](O)(O3)[C@H](C)C[C@@H]2O)OC1=O | 45 | Active | inactive | Active | Active | Active | Active | Active | Active | Active | inhibition [17]: Active; inhibition [18]: Active; inhibition [19]: Active; inhibition [20]: Active; Activity (U-251 [21]): Active; Activity (Mus musculus [22]): Non-toxic; Activity (Mus musculus [23]): Non-toxic; Activity (Mus musculus [24]): Non-toxic |
| 0.649 | Active | Active | Active | Active | Active | Active | Dose-dependent effect | inactive | inactive | C/C=C(\C)C(=O)O[C@H]1C[C@@H](C)[C@]2(O)CC[C@](C)(/C=C3/OC(=O)C(COC(C)=O)=C31)O2 | 45 | Active | inactive | Active | Active | Active | Active | Active | Active | Active | inhibition [17]: Active; inhibition [18]: Active; inhibition [19]: Active; inhibition [20]: Active; Activity (U-251 [21]): Active; Activity (Mus musculus [22]): Non-toxic; Activity (Mus musculus [23]): Non-toxic; Activity (Mus musculus [24]): Non-toxic; IC50 [28]: 1700 nM |
| – | – | – | – | – | – | – | Dose-dependent effect | inactive | inactive | C/C=C(\C)C(=O)O[C@H]1C[C@@H](C)[C@]2(OC)CC[C@](C)(/C=C3/OC(=O)C(COC(C)=O)=C31)O2 | 45 | – | inactive | – | – | – | – | – | – | – | IC50 [28]: 3400 nM |
